Laboratory results published in ChEMBL document CHEMBL1154335, “2-(3-Thienyl)-5,6-dihydroxypyrimidine-4-carboxylic acids as inhibitors of HCV NS5B RdRp” (Bioorg Med Chem Lett, 2009).
“And” between values parts separate entries of the source, which are not always exact repeats. Identical values can stand only once.

Legend:
Hepatitis C virus [1] = assay: Inhibition of HCV1b Cdelta55 NS5B polymerase; format: functional, organism-based, Hepatitis C virus subtype 1b
Hepatitis C virus [2] = assay: Antiviral activity against Hepatitis C virus subtype 1b infected in human HuH7 cells by replicon assay; format: functional, organism-based, Hepacivirus hominis; details: genotype 1b, Huh-7
Hepatitis C virus [3] = assay: Antiviral activity against Hepatitis C virus subtype 2a infected in human HuH7 cells by replicon assay; format: functional, organism-based, Hepacivirus hominis, genotype 2a, Huh-7
Outline: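 Full-length HCV genotype 2a infectivity assay; EC50 determined.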

Hepatitis C virus [4] = assay: Inhibition of HCV1b Cdelta21 NS5B polymerase; format: functional, Hepatitis C virus subtype 1b
Hepatitis C virus [5] = assay: Inhibition of HCV2a Cdelta21 NS5B polymerase; format: functional, Hepatitis C virus subtype 2a
[6] = Inhibition of HCV2b Cdelta21 NS5B polymerase; set-up: species or system Hepatitis C virus subtype 2b
[7] = Inhibition of HCV3a Cdelta21 NS5B polymerase; set-up: species or system Hepatitis C virus subtype 3a
[8] = Half life in rat plasma at 3 mg/kg, iv; format: ADME, organism-based; set-up: dose 3 mg/kg, route intravenous
Outline: (§1)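 Rat, single intravenous dose of 3 mg/kg; plasma sampled for half-life, volume of distribution and turnover (clearance).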

[9] = Volume of distribution in rat at 3 mg/kg, iv; format: ADME, organism-based; set-up: dose 3 mg/kg, route intravenous; details: in vivo; outline: as §1
[10] = Protein binding in rat serum; format: ADME, cell-free; details: read-out: PB
Outline: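 Binding to rat serum proteins measured.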

[11] = AUC in rat plasma at 3 mg/kg, po; format: ADME, organism-based; set-up: dose 3 mg/kg, route oral
Outline: (§2)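 Rat, oral dose of 3 mg/kg; plasma exposure (AUC) measured and oral bioavailability derived.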

[12] = Oral bioavailability in rat at 3 mg/kg; format: ADME, organism-based; details: in vivo; outline: as §2
[13] = Bioavailability in intramuscular dosed rat; format: ADME, organism-based; details: in vivo, im
Outline: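 Rat, intramuscular administration; plasma exposure measured to derive bioavailability.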

Hepatitis C virus [14] = assay: Inhibition of wild type HCV con1 Cdelta55 NS5B polymerase; format: functional, Hepacivirus hominis; details: isolate Con1
Outline: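 Recombinant NS5B truncated by 55 C-terminal residues (ΔC55), genotype 1b HCV; IC50 determined from enzyme inhibition.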

Hepatitis C virus [15] = assay: Inhibition of HCV con1 Cdelta55 NS5B polymerase G152E mutant; format: functional, Hepacivirus hominis; details: isolate Con1
Outline: (§3)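 IC50 determined on isolated recombinant NS5B polymerase carrying a single P156S or G152E substitution. These substitutions were identified in replicon colonies selected with […]. Wild-type enzyme was run alongside as the reference.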

[16] = Metabolic stability in rat assessed as compound turnover at 3 mg/kg, iv; format: ADME, organism-based; set-up: dose 3 mg/kg, route intravenous; details: in vivo, read-out: Stability; outline: as §1
Hepatitis C virus [17] = assay: Inhibition of HCV con1 Cdelta55 NS5B polymerase P156S mutant; format: functional, Hepacivirus hominis; details: isolate Con1; outline: as §3
[18] = Hepatitis C virus, genotype 2a, Huh-7

SMILES	IC50 (Hepatitis C virus [1]) [nM]	EC50 (Hepatitis C virus [2]) [nM]	also measured
O=C(Nc1cscc1-c1nc(O)c(O)c(C(=O)O)n1)NS(=O)(=O)c1cccc2ccccc12	36	3600	EC50 (Hepatitis C virus [3]; huh-7): 3700 nM and 9600 nM; IC50 (Hepatitis C virus [4]): 5.6 nM; IC50 (Hepatitis C virus [5]): 2.1 nM; IC50 [6]: 5.8 nM; IC50 [7]: 3.9 nM; half-life [8]: 15 h; Vd [9]: 0.1 L/kg; fraction unbound [10]: < 0.01; AUC [11]: 3.3 µM·h; bioavailability [12]: 2%; bioavailability [13]: 89%; IC50 (Hepatitis C virus [14]): 40 nM; IC50 (Hepatitis C virus [15]): 300 nM; clearance [16]: 0.2 mL/min/kg
O=C(Nc1cscc1-c1nc(O)c(O)c(C(=O)O)n1)NS(=O)(=O)c1ccc2ccccc2c1	48	32000	
O=C(Cc1ccccc1Cl)Nc1cscc1-c1nc(O)c(O)c(C(=O)O)n1	2610		
O=C(Nc1cscc1-c1nc(O)c(O)c(C(=O)O)n1)OCc1ccccc1	326		
Cn1c(-c2cccs2)nc(C(=O)O)c(O)c1=O			IC50 (Hepatitis C virus [14]): 4600 nM; IC50 (Hepatitis C virus [15]): 3200 nM; IC50 (Hepatitis C virus [17]): 5600 nM
O=C(Nc1cscc1-c1nc(O)c(O)c(C(=O)O)n1)NS(=O)(=O)c1cccc(Cl)c1Cl	12	2400	EC50 (Hepatitis C virus [3]; [18]): 4900 nM
O=C(Nc1sccc1-c1nc(O)c(O)c(C(=O)O)n1)OCc1ccccc1	343		
O=C(O)c1nc(-c2ccccc2)nc(O)c1O	30000		
O=C(O)c1nc(-c2cccs2)nc(O)c1O	2600		
O=C(NCc1ccccc1Cl)Nc1ccsc1-c1nc(O)c(O)c(C(=O)O)n1			IC50 (Hepatitis C virus [14]): 180 nM; IC50 (Hepatitis C virus [15]): 800 nM; IC50 (Hepatitis C virus [17]): 170 nM
O=C(NCc1ccccc1)Nc1cscc1-c1nc(O)c(O)c(C(=O)O)n1	873		
O=C(Nc1cscc1-c1nc(O)c(O)c(C(=O)O)n1)NS(=O)(=O)c1ccccc1Br	74	3400	IC50 (Hepatitis C virus [14]): 60 nM; IC50 (Hepatitis C virus [15]): 400 nM; IC50 (Hepatitis C virus [17]): 70 nM

More lines, in order of falling IC50 (Hepatitis C virus [1]), values ahead:

IC50 (Hepatitis C virus [1]) [nM]	EC50 (Hepatitis C virus [2]) [nM]	SMILES	also measured
8280		CC(C)(C)OC(=O)Nc1cscc1-c1nc(O)c(O)c(C(=O)O)n1	
6150		O=C(O)c1nc(-c2ccsc2)nc(O)c1O	
426		CS(=O)(=O)NC(=O)Nc1cscc1-c1nc(O)c(O)c(C(=O)O)n1	
258		O=C(NCc1ccccc1Cl)Nc1cscc1-c1nc(O)c(O)c(C(=O)O)n1	
85	26000	O=C(Nc1cscc1-c1nc(O)c(O)c(C(=O)O)n1)NS(=O)(=O)c1ccc(Cl)cc1	
78	2600	O=C(Nc1cscc1-c1nc(O)c(O)c(C(=O)O)n1)NS(=O)(=O)c1ccccc1Cl	EC50 (Hepatitis C virus [3]; [18]): 6600 nM
62	32000	O=C(Nc1cscc1-c1nc(O)c(O)c(C(=O)O)n1)NS(=O)(=O)c1ccccc1	
47	16000	Cc1ccccc1S(=O)(=O)NC(=O)Nc1cscc1-c1nc(O)c(O)c(C(=O)O)n1	
38	37000	O=C(Nc1cscc1-c1nc(O)c(O)c(C(=O)O)n1)NS(=O)(=O)c1cccc(Br)c1	
